Laboratory results from ChEMBL document CHEMBL3734737, “Synthesis and Evaluation of a Radioiodinated Tracer with Specificity for Poly(ADP-ribose) Polymerase-1 (PARP-1) in Vivo” (J Med Chem, 2015).

Assays:
[1] = target: albumin (Homo sapiens, UniProt P02768); test: Protein binding to human serum albumin at 0.5 to 1.5 mg/ml by HPLC method; type: ADME; conditions: read-out: PPB (converted)
[2] = Octanol-water partition coefficient, log P of the compound at 0.5 to 1.5 mg/ml by HPLC method; type: physicochemical
Procedure, shortened: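 Samples of 0.5–1.5 mg/mL in MeCN/PBS were run in triplicate on reverse-phase C18 HPLC. The gradient was PBS/MeCN at 1.0 mL/min, with PBS at pH 4.0, 7.4 and 10.0. Retention times were calibrated against seven standards of known chromatographic hydrophobicity index (CHI) to give non-ionized CHI, from which log P was derived.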

[3] = target: Poly [ADP-ribose] polymerase 1 (Homo sapiens, UniProt P09874); test: Inhibition of PARP1 (unknown origin) incubated for 10 mins using biotinylated NAD+ and activated DNA by colorimetric assay
[4] = Metabolic stability in black-6 mouse plasma assessed as residual compound level at 250 uM incubated for 20 hrs by LC-MS method; type: ADME, cell-free; conditions: read-out: Stability
Procedure, shortened: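 Plasma was taken from EDTA-treated female black-6 mouse blood. Compound (10 μL of 250 μM stock into 50 μL plasma; DMSO <1%) was held at room temperature for 0 or 20 h. It was MeOH-precipitated and measured by LC-MS (SIM) against an internal standard, as % parent relative to a no-plasma control. Three experiments, ± SD.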

[5] = Intrinisc clerarance in human liver microsomes assessed as residual compound level at 60 uM preincubated for 10 mins followed by NADPH addition in KH2PO4 at pH 7.4 by LC-MS method; type: ADME; conditions: read-out: CLH
[6] = tested on: Liver; test: Drug level in liver of human U87MG-Luc2 cells xenografted CD1 mouse at 0.8 to 1.1 MBq, iv after 30 mins by gamma counting method; type: ADME, organism-based; conditions: in vivo, 0.5 h
Procedure, shortened: (§1)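 Female 7–11 week CD1 nude mice carrying subcutaneous U87MG-Luc2 flank xenografts (5×10^6 cells; used 21–30 days post-implant) got a tail-vein bolus of 0.8–1.1 MBq [123I]-tracer in 10% EtOH/0.9% saline. They were killed by CO2 at 30 min (n=3). Tissues were fixed in formaldehyde, weighed and gamma counted. Background was subtracted and %ID/g was derived from a dose-stock control.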

[7] = Drug level in small bowel matter of human U87MG-Luc2 cells xenografted CD1 mouse at 0.8 to 1.1 MBq, iv after 30 mins by gamma counting method; type: ADME, organism-based; conditions: in vivo, 0.5 h; procedure, shortened: as §1
[8] = Drug level in solid feces of human U87MG-Luc2 cells xenografted CD1 mouse at 0.8 to 1.1 MBq, iv after 30 mins by gamma counting method; type: ADME, organism-based; conditions: in vivo, 0.5 h, TDE = time-dependent effect; procedure, shortened: as §1
[9] = tested on: Brain; test: Drug level in brain of human U87MG-Luc2 cells xenografted CD1 mouse at 0.8 to 1.1 MBq, iv after 30 mins by gamma counting method; type: ADME, organism-based; conditions: in vivo, 0.5 h; procedure, shortened: as §1

Poly [ADP-ribose] polymerase 1, sequence (P09874 whole entry): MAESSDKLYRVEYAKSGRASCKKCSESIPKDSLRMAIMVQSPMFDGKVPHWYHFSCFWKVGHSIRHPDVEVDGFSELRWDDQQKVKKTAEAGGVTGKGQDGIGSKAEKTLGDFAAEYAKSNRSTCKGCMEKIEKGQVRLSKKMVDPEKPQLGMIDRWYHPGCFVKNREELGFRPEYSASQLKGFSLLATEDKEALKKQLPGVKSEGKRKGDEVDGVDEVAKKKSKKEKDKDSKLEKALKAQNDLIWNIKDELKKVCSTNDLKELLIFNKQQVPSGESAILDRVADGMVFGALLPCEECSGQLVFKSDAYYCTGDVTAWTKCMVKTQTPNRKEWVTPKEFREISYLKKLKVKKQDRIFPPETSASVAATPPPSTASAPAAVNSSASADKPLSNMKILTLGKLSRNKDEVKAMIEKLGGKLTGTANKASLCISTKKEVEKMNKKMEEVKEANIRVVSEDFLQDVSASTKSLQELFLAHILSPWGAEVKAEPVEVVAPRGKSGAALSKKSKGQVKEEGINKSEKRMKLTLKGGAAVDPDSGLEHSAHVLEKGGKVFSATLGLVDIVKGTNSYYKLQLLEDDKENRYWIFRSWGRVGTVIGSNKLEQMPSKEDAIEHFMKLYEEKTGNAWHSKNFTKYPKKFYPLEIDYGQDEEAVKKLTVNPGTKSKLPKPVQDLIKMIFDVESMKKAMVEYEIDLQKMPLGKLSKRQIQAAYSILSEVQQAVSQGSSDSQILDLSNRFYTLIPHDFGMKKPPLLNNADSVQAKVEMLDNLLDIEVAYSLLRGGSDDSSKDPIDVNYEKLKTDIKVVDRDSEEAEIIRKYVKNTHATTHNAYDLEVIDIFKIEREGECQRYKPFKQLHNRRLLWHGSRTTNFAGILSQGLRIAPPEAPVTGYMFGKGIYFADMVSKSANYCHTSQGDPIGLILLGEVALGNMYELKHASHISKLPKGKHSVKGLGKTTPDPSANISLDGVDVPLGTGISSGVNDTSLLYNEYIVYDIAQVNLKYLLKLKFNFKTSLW
albumin, sequence (P02768 whole entry): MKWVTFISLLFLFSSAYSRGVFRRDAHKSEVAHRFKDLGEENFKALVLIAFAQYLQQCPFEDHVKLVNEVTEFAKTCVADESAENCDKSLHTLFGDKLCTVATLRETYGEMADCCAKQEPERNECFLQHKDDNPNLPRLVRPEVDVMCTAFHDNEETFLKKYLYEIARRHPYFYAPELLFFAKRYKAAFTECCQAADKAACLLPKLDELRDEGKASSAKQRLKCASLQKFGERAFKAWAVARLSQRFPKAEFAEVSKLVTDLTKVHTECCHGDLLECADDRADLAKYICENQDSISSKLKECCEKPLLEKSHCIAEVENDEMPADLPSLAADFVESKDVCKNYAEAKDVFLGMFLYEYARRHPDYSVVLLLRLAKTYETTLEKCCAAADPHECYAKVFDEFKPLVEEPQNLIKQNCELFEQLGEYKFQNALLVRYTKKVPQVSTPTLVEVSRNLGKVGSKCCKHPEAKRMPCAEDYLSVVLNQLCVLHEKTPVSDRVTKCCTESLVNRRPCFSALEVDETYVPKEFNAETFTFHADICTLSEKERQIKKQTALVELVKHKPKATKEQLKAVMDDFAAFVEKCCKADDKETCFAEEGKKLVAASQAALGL

CNC(=C[N+](=O)[O-])NCCSCc1csc(CN(C)C)n1 [NIZATIDINE]
fraction unbound [1]: 0.65

CCCC1O[C@@H]2C[C@H]3[C@@H]4CCC5=CC(=O)C=C[C@]5(C)[C@H]4[C@@H](O)C[C@]3(C)[C@]2(C(=O)CO)O1 (some centres not stated) [BUDESONIDE]
fraction unbound [1]: 0.12

O=C1CN=C(c2ccccn2)c2cc(Br)ccc2N1 [BROMAZEPAM]
fraction unbound [1]: 0.4

O=C(Cc1cccc(I)c1)N1CCN(C(=O)c2cc(Cc3n[nH]c(=O)c4ccccc34)ccc2F)CC1
logP [2]: 3.13 | fraction unbound [1]: 0.025 | IC50 [3]: 5.8 nM

Cc1ccc(C(=O)N2CCN(C(=O)c3cc(Cc4n[nH]c(=O)c5ccccc45)ccc3F)CC2)cc1I
logP [2]: 3.23 | fraction unbound [1]: 0.024 | IC50 [3]: 16.9 nM

O=C(c1cccc(I)c1)N1CCN(C(=O)c2cc(Cc3n[nH]c(=O)c4ccccc34)ccc2F)CC1
logP [2]: 2.97 | fraction unbound [1]: 0.039

COc1ccc(C(=O)N2CCN(C(=O)c3cc(Cc4n[nH]c(=O)c5ccccc45)ccc3F)CC2)cc1I
logP [2]: 2.95 | fraction unbound [1]: 0.035 | IC50 [3]: 17.6 nM

O=C(c1ccc(I)cc1)N1CCN(C(=O)c2cc(Cc3n[nH]c(=O)c4ccccc34)ccc2F)CC1
logP [2]: 3 | fraction unbound [1]: 0.038 | remaining at 20 h, 250 µM [4]: 98% | microsomal CLint at 60 µM [5]: 85 µL/min/mg

O=C(c1cc(Cc2n[nH]c(=O)c3ccccc23)ccc1F)N1CCN(S(=O)(=O)c2ccc(I)cc2)CC1
logP [2]: > 3.25 | fraction unbound [1]: 0.016 | IC50 [3]: 22.6 nM

O=C(c1ccc([123I])cc1)N1CCN(C(=O)c2cc(Cc3n[nH]c(=O)c4ccccc34)ccc2F)CC1
Drug uptake [6]: Active | Drug uptake [7]: Active | Drug uptake [8]: tde | Drug uptake [9]: Not Active

O=C(COc1ccc(I)cc1)N1CCN(C(=O)c2cc(Cc3n[nH]c(=O)c4ccccc34)ccc2F)CC1
logP [2]: 3.25 | fraction unbound [1]: 0.019 | IC50 [3]: 3 nM

NC(=O)N1c2ccccc2C=Cc2ccccc21 [CARBAMAZEPINE]
fraction unbound [1]: 0.25

O=C(c1cc(Cc2n[nH]c(=O)c3ccccc23)ccc1F)N1CCN(C(=O)C2CC2)CC1 [OLAPARIB]
logP [2]: 1.95 | microsomal CLint at 60 µM [5]: 29 µL/min/mg

COC(=O)C1=C(C)NC(C)=C(C(=O)OCCN(C)Cc2ccccc2)C1c1cccc([N+](=O)[O-])c1 (configuration not stated) [NICARDIPINE]
fraction unbound [1]: 0.05
